Screening results (PubChem BioAssay)
Sampled rows, rich in hits. Any-hit rate of the full collection: about 2.6%.
MT stabilize HCS: microtubule stabilization, imaging screen | AID 2205 | 0.83% of 200,000 active | % tubulin-high responders, % at 10 µM | HeLa tubulin immunostaining HCS, 24 h; share of cells brighter than vehicle mean+2SD;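 active = plate Z-score above 3 for both tubulin-high and condensed-nucleus cell shares, with cell loss under 80%, at 10 µM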;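 note: anti alpha tubulin signal scored within the nucleus-defined area of each cell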
NPY-Y1 PAM-ag: human NPY-Y1 potentiation or agonism, primary screen | P25929 | NPY-Y1 expressing cells, potentiator/agonist activation | activation, % at 3.6 µM | 0.37% of 220,000 active; in the data active = activation above about 33%, passing the limit was not always enough;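 note: cells stimulated with NPY at EC10 then isoproterenol at EC100; 0% = low agonist plus stimulus and 100% = saturating agonist plus stimulus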
Target sequence (P25929 whole entry, looked up): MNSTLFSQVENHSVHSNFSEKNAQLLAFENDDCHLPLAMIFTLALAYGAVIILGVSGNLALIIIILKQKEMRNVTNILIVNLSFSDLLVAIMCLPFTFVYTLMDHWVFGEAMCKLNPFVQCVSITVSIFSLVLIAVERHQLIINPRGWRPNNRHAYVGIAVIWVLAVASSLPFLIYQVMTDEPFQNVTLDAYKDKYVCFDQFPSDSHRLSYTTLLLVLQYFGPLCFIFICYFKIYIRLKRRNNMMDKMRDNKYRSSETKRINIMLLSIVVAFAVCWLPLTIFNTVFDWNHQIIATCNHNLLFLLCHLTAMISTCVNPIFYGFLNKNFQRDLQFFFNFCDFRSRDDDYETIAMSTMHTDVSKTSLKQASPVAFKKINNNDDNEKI
bCat nuc transl: beta-catenin nuclear translocation modulation. HeLa beta-catenin nuclear translocation, immunofluorescence imaging. nuclear translocation activity, % at 5 µM. 0.3% of 190,000 active. AID 1665;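 active = nuclear translocation activity above 50% at 5 µM, with a well cell count of 50 or more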;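 note: per-cell ratio of nuclear to cytoplasmic median beta-catenin stain intensity; plate controls were DMSO negative control for no effect and GSK-3 inhibitor IX positive control for full effect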
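Signal – beta-catenin immunofluorescence imaging with DAPI · Test system – human HeLa cell line · Dosing – 5 µM primary single dose, 0.1% DMSO, 0.02–20 µM confirmation series · Measure – % activation, nuclear-to-cytoplasmic median beta-catenin signal ratio per cell · Incubation – 24 h compound exposure at 37°C, 5% CO2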
NPY-Y2 antag: antagonists of human neuropeptide Y receptor Y2; AID 793; NPY-Y2 expressing cells, antagonist mode; inhibition, % at 2.7 µM; 0.99% of 140,000 active; P49146; in the data active = inhibition above about 17%;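 note: 0% = vehicle with agonist challenge and 100% = reference antagonist with challenge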
Target sequence (P49146 whole entry, looked up): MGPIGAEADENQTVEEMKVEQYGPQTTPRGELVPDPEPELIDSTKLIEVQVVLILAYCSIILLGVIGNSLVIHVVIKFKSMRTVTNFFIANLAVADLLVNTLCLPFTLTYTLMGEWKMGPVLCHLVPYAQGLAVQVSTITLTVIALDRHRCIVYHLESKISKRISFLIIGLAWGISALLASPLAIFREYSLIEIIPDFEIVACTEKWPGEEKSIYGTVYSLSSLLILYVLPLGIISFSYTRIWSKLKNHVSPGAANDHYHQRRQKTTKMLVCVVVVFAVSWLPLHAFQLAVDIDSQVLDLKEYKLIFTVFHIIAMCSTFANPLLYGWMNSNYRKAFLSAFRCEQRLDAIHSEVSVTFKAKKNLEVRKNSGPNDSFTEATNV
NPY-Y1 antag: blocks the human neuropeptide Y Y1 receptor. 1% of 200,000 active. HEK293-CNG Y1 cells, membrane potential fluorescence; NPY at EC95, then isoproterenol. AID 1040. P25929. inhibition, % at 3.6 µM;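 active = inhibition above the campaign mean inhibition of all tested compounds plus 3 SD, cut at about 20% in these data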;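 note: 0% = DMSO wells given NPY plus isoproterenol and 100% = isoproterenol alone without NPY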
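material = HEK293 cells with Y1 receptor plus CNG channel | also added = NPY 25 nM then isoproterenol 1 µM plus Ro 20-1724 25 µM | schedule = dye 3 h, compound 60 min room temperature, stimulation 45 min | measured by = membrane potential fluorescence | benchmarks = high control isoproterenol alone, low control NPY with isoproterenol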
NPY-Y2 PAM-ag: human NPY-Y2 potentiation or agonism, primary screen. AID 1359. activation, % at 3.6 µM. cells expressing NPY-Y2, potentiator/agonist read-out. 0.45% of 220,000 active; in the data active = activation above about 27%;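 note: cells stimulated with NPY near EC25 plus isoproterenol at EC100; 0% = vehicle plus submaximal agonist and 100% = vehicle plus saturating agonist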
NPY-Y1 antag ct: human NPY-Y1 antagonism in NPY-Y2 counter-screen. shares compounds with NPY-Y2 antag. 19% of 710 active. inhibition, % at 3.6 µM. cell-based NPY-Y1 antagonism counterscreen; in the data active = inhibition above about 20%;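 note: cells challenged with NPY then isoproterenol with cAMP sensed through a CNG channel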
NPY2 antag conf: human NPY-Y2 antagonism, confirmation | 32% of 710 active | inhibition, % at 2.8 µM | HEK293 NPY-Y2 CNG channel, membrane potential fluorescence | AID 1257 | shares compounds with NPY-Y2 antag;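 active = mean inhibition of triplicate wells above the hit cutoff set in the primary screen, cut at about 17% in these data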;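 note: 0% = DMSO with NPY challenge and 100% = BIIE0246 high control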
Active calls of the source: *; . = no result shown.

SMILES | MT stabilize HCS | NPY-Y1 PAM-ag | bCat nuc transl | NPY-Y2 antag | NPY-Y1 antag | NPY-Y2 PAM-ag | NPY-Y1 antag ct | NPY2 antag conf
COc1ccccc1-c1cc(C(=O)N2CCCc3ccccc32)no1 | 3 | -10 | . | . | 7 | -12 | . | .
Cc1nc2cc(NS(=O)(=O)c3c(C)c(C)cc(C)c3C)ccc2s1 | 5 | 20 | 0 | -1 | -6 | 0 | . | .
CNCc1ccccc1Sc1cccc2ccccc12 | 3 | -17 | -3 | 12 | 7 | 8 | . | .
CCS(=O)(=O)N1Cc2ccccc2CC1C(=O)NC(C)C12CC3CC(CC(C3)C1)C2 (centres undefined) | 2 | -7 | -3 | 19* | 10 | -13 | 5 | 9
O=C(CSCc1ccc(Cl)cc1)N/N=C/c1c(Cl)cccc1Cl | 3 | -1 | 1 | 17* | 3 | 3 | 11 | 26*
COc1ccccc1Nc1nc2nonc2nc1N1CCCCC1C (centres undefined) | 2 | -10 | -1 | 19* | 6 | 1 | 17 | 9
CCN(CC)CC(O)COc1ccc2c(c1)c(C(C)=O)c(C)n2-c1ccccc1 (centres undefined) | 4 | -69 | -3 | 17* | 17 | -35 | 14 | 32*
COc1ccc(-c2nnc(SCc3nnc(-c4ccc(Cl)cc4)o3)n2-c2ccccc2)cc1 | 3 | -2 | 1 | 23* | 6 | -5 | 18 | 14
O=C(c1ccco1)N(CCCN1CCOCC1)c1nc(-c2ccc(F)cc2)cs1 | 4 | -30 | 2 | 19* | 9 | -16 | 16 | 13
CC1=C(C(=O)OCc2ccc3c(c2)OCO3)C(c2ccc(F)cc2)NC(=O)N1 (centres undefined) | 15* | -1 | 14 | 24* | 8 | 0 | 6 | 11
C=C(C)COc1ccc(-c2[nH]ncc2-c2ccc(OC)cc2)c(O)c1 | . | 35 | 0 | . | . | -3 | . | .
CCC(=O)NC(=S)Nc1ccc(NC(=O)c2ccccc2[N+](=O)[O-])cc1 | 4 | -50 | -1 | 1 | -1 | -1 | . | .
O=C1COc2ccc(C(=O)COC(=O)c3ccco3)cc2N1 | . | 8 | -1 | . | . | -3 | . | .
Cc1nn(Cc2ccccc2)c(Cl)c1C(=O)OCc1nnc(-c2ccc(Cl)cc2)o1 | 3 | -53 | -2 | 19* | 8 | -4 | 11 | 7
C/C(=N\Nc1nc2ccccc2[nH]1)c1ccc2c(c1)OCCO2 | 6 | -25 | 1 | . | 9 | -18 | . | .
CC(=O)NC1=NN(C(C)=O)C(C)(c2ccco2)S1 (centres undefined) | 2 | 21 | 0 | . | 5 | 15 | . | .
O=c1[nH]c(CN2CCN(c3ccccc3O)CC2)nc2scc(-c3ccccc3Cl)c12 | . | 0 | 0 | . | . | 23 | . | .
COc1ccc(-c2nnc3sc(C(C)N4C(=O)c5ccccc5C4=O)nn23)cc1 (centres undefined) | 6 | -33 | 4 | 21* | 8 | -30 | 18 | 29*
CCCc1nnc2n1N=C(c1ccc(OC)c(OC)c1)CS2 | 4 | -25 | 0 | 19* | -1 | -6 | 6 | 8
COc1ccc(Br)cc1CSC(=N)N | 1 | 5 | -1 | . | 11 | 8 | . | .
Cc1cc2nc(C)n(CCCNC(=O)Nc3cccc4ccccc34)c2cc1C | 3 | 17 | . | 2 | 4 | 4 | . | .
O=C(NCc1ccccn1)c1cc(-c2ccc(Cl)cc2)nc2ccccc12 | 5 | -30 | 0 | 27* | 12 | 8 | 4 | 4
Cc1ccc(C(C)n2cc(C(=O)NCc3ccccn3)nn2)cc1 (centres undefined) | 3 | -3 | 4 | . | 3 | -4 | . | .
CC1=CC(C)(C)N(S(=O)(=O)c2ccc(C)cc2)c2ccccc21 | 12 | 6 | . | 20* | 20 | -11 | 31* | 26*
COc1ccc(OC)c(C(C)NC(=O)Nc2cccc(C(C)=O)c2)c1 (centres undefined) | 6 | 13 | 0 | . | 7 | -5 | . | .
SMILES | MT stabilize HCS | NPY-Y1 PAM-ag | bCat nuc transl | NPY-Y2 antag | NPY-Y1 antag | NPY-Y2 PAM-ag | NPY-Y1 antag ct | NPY2 antag conf
CCC(CC)C(=O)OCC(=O)Nc1cc(OC)c([N+](=O)[O-])cc1C | 4 | -13 | 0 | 0 | 12 | -2 | . | .
Cc1ccc(/C=C(\NC(=O)c2ccc(C)cc2)C(=O)NCCCn2ccnc2)cc1 | 2 | 18 | 0 | . | 2 | -4 | . | .
c1ccc(-c2ccc(-c3cnc4n3CCCCC4)cc2)cc1 | 5 | -31 | 1 | 24* | 13 | -15 | 9 | 17
Cn1c(=O)c(=O)n(C)c2cc(S(=O)(=O)N3CCCC3C(=O)NCc3cccnc3)ccc21 (centres undefined) | . | 22 | -2 | . | . | -4 | . | .
Cc1cc([N+](=O)[O-])cnc1N1CCOCC1 | 3 | -25 | . | 4 | 3 | -16 | . | .
CN(C1=C(N2CCCCC2)C(=O)c2ccccc2C1=O)c1ccccc1 | 2 | 44* | 1 | -14 | -5 | 37* | . | .
O=C(Cn1nc(-c2ccccc2)nc1-c1ccccc1)OC1CCCCC1 | 4 | -25 | -1 | 19* | 8 | -21 | 8 | 6
CC1CC(N(C(=O)c2ccccc2Cl)c2ccccc2)c2ccccc2N1 (centres undefined) | 25 | 3 | 3 | 18* | 8 | -13 | 62* | 72*
CCCCn1c(SCC(=O)N2CCN(c3ccccc3)CC2)nc2ccsc2c1=O | 3 | -5 | 3 | 20* | 6 | -4 | 25* | 14
O=C1Nc2ccc(F)cc2C12SCCS2 | 2 | -13 | 4 | -1 | 0 | 25 | . | .
O=C(CSc1cccc2cccc(Cl)c12)OCC(=O)N1CCN(C(=O)c2ccco2)CC1 | 2 | -18 | -3 | 19* | 12 | -22 | 15 | 12
Cc1c(/C=N\NC(=O)C2COc3ccc(C(C)(C)C)cc3O2)c2ccccc2n1C (centres undefined) | 3 | 5 | 1 | 0 | -2 | -11 | . | .
COc1ccc(C)c(-n2c(=O)n(Cc3ccccc3)c(=O)c3[nH]cnc32)c1 | . | 8 | 0 | . | . | 6 | . | .
CCC(C)(C)n1nnnc1C(c1ccccc1)N1CCN(C2CCCC2)CC1 (centres undefined) | 4 | -19 | -12 | 20* | 8 | 8 | 5 | 12
O=c1c2ccccc2nc(SCc2cccc(F)c2)n1Cc1ccco1 | 1 | -21 | -1 | 19* | 18 | -2 | 9 | 13
COc1ccc(-n2c(=S)[nH]c3sc4c(c3c2=O)CCN(C)C4)cc1 | . | -6 | 0 | . | . | -9 | . | .
COc1ccc(C2Nc3ccccc3C(=O)N2Cc2ccco2)cc1COc1ccc(F)cc1 (centres undefined) | 2 | -50 | 1 | 22* | 20 | -21 | 10 | 9
COc1cccc(NC(=O)Nc2nccc(C)n2)c1 | 6 | 12 | 0 | . | 1 | 24 | . | .
CCCCn1c(SCC(=O)Nc2ccccc2C(F)(F)F)nc2ccsc2c1=O | 3 | 24 | 1 | 29* | 12 | 16 | 14 | 13
COc1ccc(-c2cc(C(=O)N3CCN(c4ccccc4)CC3)c3ccccc3n2)cc1OC | 2 | -13 | 0 | 6 | 4 | -11 | . | .
